Source: ChEMBL document CHEMBL2401648, “3-Aryl-3-arylmethoxyazetidines. A new class of high affinity ligands for monoamine transporters” (Bioorg Med Chem Lett, 2013)

Columns and labels:
Assay type in all cases: tissue-based
Rattus norvegicus = organism: Rattus norvegicus; assay: Selectivity ratio of Ki for DAT in Sprague-Dawley rat brain homogenate to Ki for SERT in Sprague-Dawley rat brain homogenate
Method in brief: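 Ratio of DAT Ki to SERT Ki. DAT Ki came from [3H]WIN 35,428 displacement and SERT Ki from [3H]citalopram displacement, both in rat brain tissue. Each Ki is the mean ± SEM of three experiments run in triplicate.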

[1] = target: Sodium-dependent serotonin transporter (Rattus norvegicus, UniProt P31652); assay: Displacement of [3H]Citalopram from SERT in Sprague-Dawley rat brain homogenate after 60 mins by scintillation counting analysis
Method in brief: (§1)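 Competitive binding in rat brain tissue: [3H]citalopram displaced from SERT, [3H]WIN 35,428 displaced from DAT. Ki values are the mean ± SEM of three experiments run in triplicate. Compounds tested mainly as hydrochloride salts, some as oxalate salts.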

[2] = target: Sodium-dependent dopamine transporter (Rattus norvegicus, UniProt P23977); assay: Displacement of [3H]WIN 35,428 from DAT in Sprague-Dawley rat brain homogenate preincubated for 5 mins prior to radioligand addition measured after 1 hr by scintillation counting analysis; method in brief: as §1
Chain of Sodium-dependent dopamine transporter (P23977 whole entry): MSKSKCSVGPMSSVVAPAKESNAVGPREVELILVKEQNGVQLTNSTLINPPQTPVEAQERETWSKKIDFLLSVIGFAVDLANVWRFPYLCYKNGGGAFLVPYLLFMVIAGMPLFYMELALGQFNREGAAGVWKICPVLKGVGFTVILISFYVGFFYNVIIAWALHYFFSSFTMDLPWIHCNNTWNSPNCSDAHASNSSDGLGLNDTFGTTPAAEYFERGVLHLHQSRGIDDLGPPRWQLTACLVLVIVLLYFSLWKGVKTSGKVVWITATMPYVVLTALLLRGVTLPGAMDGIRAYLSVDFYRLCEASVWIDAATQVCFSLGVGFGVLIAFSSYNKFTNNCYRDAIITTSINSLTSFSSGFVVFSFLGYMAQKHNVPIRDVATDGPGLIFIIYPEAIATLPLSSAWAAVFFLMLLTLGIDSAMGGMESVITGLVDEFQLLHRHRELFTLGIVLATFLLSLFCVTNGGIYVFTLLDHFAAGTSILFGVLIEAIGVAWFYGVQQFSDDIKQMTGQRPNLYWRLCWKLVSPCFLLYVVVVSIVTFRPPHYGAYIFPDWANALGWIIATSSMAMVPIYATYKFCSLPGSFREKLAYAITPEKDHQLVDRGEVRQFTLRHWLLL

Chain of Sodium-dependent serotonin transporter (P31652 whole entry): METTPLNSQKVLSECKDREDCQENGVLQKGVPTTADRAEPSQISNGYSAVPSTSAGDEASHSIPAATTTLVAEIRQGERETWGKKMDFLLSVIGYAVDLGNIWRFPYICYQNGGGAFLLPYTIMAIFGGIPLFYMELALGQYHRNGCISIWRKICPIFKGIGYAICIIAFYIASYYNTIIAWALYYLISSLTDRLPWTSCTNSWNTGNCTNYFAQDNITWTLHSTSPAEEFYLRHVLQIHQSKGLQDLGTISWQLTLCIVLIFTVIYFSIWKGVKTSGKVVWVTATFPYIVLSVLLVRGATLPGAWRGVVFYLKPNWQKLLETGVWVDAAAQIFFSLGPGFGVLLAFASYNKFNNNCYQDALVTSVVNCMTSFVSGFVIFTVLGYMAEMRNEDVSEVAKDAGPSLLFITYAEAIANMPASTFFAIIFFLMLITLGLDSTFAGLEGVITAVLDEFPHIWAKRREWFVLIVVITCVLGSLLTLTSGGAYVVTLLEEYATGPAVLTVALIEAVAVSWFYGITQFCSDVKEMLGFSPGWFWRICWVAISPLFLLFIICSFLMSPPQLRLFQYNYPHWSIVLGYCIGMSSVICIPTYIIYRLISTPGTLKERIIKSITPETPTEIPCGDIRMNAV

| Structure (SMILES) | Ratio Ki (Rattus norvegicus) | Ki [1] | Ki [2] |
| --- | --- | --- | --- |
| CN1CC(OCc2ccc(Cl)cc2)(c2ccccc2)C1 | 980 | 4 nM | 3910 nM |
| CN1CC(OCc2ccc(Cl)cc2)(c2ccc(Cl)c(Cl)c2)C1 | 630 | 4.8 nM | 2290 nM |
| Clc1ccc(COC2(c3ccc(Cl)c(Cl)c3)CNC2)cc1Cl | 870 | 4.2 nM | 3670 nM |
| Clc1ccc(COC2(c3ccc(Cl)c(Cl)c3)CNC2)cc1 | 1000 | 2.9 nM | 3020 nM |
| CN1CC(OCc2ccccc2)(c2ccccc2)C1 | 24 | 73 nM | 1730 nM |
| Clc1ccc(C2(OCc3ccccc3)CNC2)cc1 | 3.9 | 825 nM | 3180 nM |
| Clc1ccc(COC2(c3ccccc3)CNC2)cc1Cl | 390 | 7.3 nM | 2820 nM |
| Clc1ccc(C2(OCc3ccc(Cl)c(Cl)c3)CNC2)cc1 | 470 | 8.1 nM | 3770 nM |
| c1ccc(COC2(c3ccccc3)CNC2)cc1 | 4 | 1230 nM | 4860 nM |
| CN1CC(OCc2ccc(Cl)c(Cl)c2)(c2ccc(Cl)cc2)C1 | 330 | 3 nM | 976 nM |
| CN1CC(OCc2ccccc2)(c2ccc(Cl)c(Cl)c2)C1 | 27 | 23 nM | 620 nM |
| Clc1ccc(C2(OCc3ccccc3)CNC2)cc1Cl | 6.3 | 208 nM | 1300 nM |
| CN1CC(OCc2ccc(Cl)c(Cl)c2)(c2ccccc2)C1 | – | 1 nM | – |
| Clc1ccc(COC2(c3ccc(Cl)cc3)CNC2)cc1 | 1100 | 3.5 nM | 3830 nM |
| CN1CC(OCc2ccc(Cl)c(Cl)c2)(c2ccc(Cl)c(Cl)c2)C1 | 340 | 1.3 nM | 436 nM |
| CN1CC(OCc2ccccc2)(c2ccc(Cl)cc2)C1 | 36 | 39 nM | 1410 nM |
| CN1CC(OCc2ccc(Cl)cc2)(c2ccc(Cl)cc2)C1 | 490 | 7.8 nM | 2030 nM |
| Clc1ccc(COC2(c3ccccc3)CNC2)cc1 | 1.4 | 2590 nM | 3610 nM |
